The source of these data is ChEMBL document CHEMBL4765301, “Discovery of novel TNNI3K inhibitor suppresses pyroptosis and apoptosis in murine myocardial infarction injury” (Eur J Med Chem, 2020).

For experiment [1], the target named is Vascular endothelial growth factor receptor 2 (Homo sapiens) (UniProt P35968). As to the kind of experiment: Inhibition of recombinant human KDR (790 to end residues) assessed as residual activity at 1 uM using myelin basic protein as substrate incubated for 40 mins by [gamma-33P]-ATP scintillation counting based radiometry assay relative to control.
Experiment [2] concerns H9c2. As to the kind of experiment: Cytoprotective activity against OGD-induced cell death in rat H9c2 cells assessed as cell viability at 1 uM incubated for 24 hrs by MTT assay (reference value: 42.08 to 49.11 %). It is filed as functional. To be noted: read-out: Activity. Background: Tetrazolium assays rely on reduction of a dye to a coloured formazan, in cell work by metabolically active cells.

The test system of experiment [3] is H9c2. As to the kind of experiment: Cytoprotective activity against OGD-induced cell death in rat H9c2 cells assessed as cell viability at 10 uM incubated for 24 hrs by MTT assay (reference value: 42.08 to 49.11 %). It counts as functional. Conditions: read-out: Activity.
Experiment [4] concerns the target T1, Serine/threonine-protein kinase TNNI3K (Homo sapiens, UniProt Q59H18).
T1 sequence (Q59H18 whole entry): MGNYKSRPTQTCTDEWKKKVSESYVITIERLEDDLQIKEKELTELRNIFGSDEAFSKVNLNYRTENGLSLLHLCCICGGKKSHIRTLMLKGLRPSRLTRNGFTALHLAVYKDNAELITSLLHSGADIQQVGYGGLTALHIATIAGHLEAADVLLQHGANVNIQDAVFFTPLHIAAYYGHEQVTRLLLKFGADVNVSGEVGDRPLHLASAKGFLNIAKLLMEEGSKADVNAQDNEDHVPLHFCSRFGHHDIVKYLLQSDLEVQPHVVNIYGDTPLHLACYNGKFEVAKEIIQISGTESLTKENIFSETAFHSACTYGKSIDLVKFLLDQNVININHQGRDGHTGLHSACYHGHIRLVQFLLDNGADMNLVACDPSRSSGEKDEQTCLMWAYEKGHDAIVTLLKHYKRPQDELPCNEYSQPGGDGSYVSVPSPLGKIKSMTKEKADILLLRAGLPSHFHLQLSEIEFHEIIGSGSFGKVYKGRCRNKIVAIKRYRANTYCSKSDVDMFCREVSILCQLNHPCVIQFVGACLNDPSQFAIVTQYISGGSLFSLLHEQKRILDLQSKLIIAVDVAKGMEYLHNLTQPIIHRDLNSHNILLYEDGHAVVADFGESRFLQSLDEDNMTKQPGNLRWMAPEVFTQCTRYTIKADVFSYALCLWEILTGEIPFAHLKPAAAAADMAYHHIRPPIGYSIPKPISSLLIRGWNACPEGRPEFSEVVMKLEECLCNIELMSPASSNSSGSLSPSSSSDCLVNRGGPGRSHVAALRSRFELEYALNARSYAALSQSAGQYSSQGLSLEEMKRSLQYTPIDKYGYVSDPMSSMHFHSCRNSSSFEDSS
As to the kind of experiment: Inhibition of TNNI3K (unknown origin) using biotinylated CTnI as substrate by HTRF analysis. The procedure, abridged:
(§1)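 TNNI3K was assayed by HTRF using a GST-tagged TNNI3K kinase domain and a biotinylated cardiac troponin I substrate peptide, followed by the two HTRF detection reagents. Compounds were screened at 1.0 µM, then IC50s were determined.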
(In general: TR-FRET usually uses a lanthanide donor and a delayed reading to cut background.)

Experiment [5] deals with T2, Serine/threonine-protein kinase TNNI3K (Homo sapiens) (UniProt Q59H18).
T2 sequence (whole entry): T1 sequence (Q59H18 whole entry)
Put plainly: Inhibition of TNNI3K (unknown origin) assessed as residual activity at 1 uM using biotinylated CTnI as substrate by HTRF analysis relative to control. In short, it runs like this: as §1

The target of experiment [6] is Vascular endothelial growth factor receptor 1 (Homo sapiens) (UniProt P17948). Put plainly: Inhibition of recombinant human FLT1 (783 to end residues) assessed as residual activity at 1 uM using KKKSPGEYVNIEFG as substrate incubated for 40 mins by [gamma-33P]-ATP scintillation counting based radiometry assay relative to control.
In experiment [7] the target is Receptor tyrosine-protein kinase erbB-2 (Homo sapiens) (UniProt P04626). As to the kind of experiment: Inhibition of recombinant human HER2 (676 to end residues) assessed as residual activity at 1 uM using poly(Glu, Tyr) 4:1 as substrate incubated for 40 mins by [gamma-33P]-ATP scintillation counting based radiometry assay relative to control.
Experiment [8] deals with Epidermal growth factor receptor (Homo sapiens) (UniProt P00533). As to the kind of experiment: Inhibition of recombinant human EGFR (696 to end residues) assessed as residual activity at 1 uM using poly(Glu, Tyr) 4:1 as substrate incubated for 40 mins by [gamma-33P]-ATP scintillation counting based radiometry assay relative to control.
Chain of Epidermal growth factor receptor (Homo sapiens) (P00533 whole entry): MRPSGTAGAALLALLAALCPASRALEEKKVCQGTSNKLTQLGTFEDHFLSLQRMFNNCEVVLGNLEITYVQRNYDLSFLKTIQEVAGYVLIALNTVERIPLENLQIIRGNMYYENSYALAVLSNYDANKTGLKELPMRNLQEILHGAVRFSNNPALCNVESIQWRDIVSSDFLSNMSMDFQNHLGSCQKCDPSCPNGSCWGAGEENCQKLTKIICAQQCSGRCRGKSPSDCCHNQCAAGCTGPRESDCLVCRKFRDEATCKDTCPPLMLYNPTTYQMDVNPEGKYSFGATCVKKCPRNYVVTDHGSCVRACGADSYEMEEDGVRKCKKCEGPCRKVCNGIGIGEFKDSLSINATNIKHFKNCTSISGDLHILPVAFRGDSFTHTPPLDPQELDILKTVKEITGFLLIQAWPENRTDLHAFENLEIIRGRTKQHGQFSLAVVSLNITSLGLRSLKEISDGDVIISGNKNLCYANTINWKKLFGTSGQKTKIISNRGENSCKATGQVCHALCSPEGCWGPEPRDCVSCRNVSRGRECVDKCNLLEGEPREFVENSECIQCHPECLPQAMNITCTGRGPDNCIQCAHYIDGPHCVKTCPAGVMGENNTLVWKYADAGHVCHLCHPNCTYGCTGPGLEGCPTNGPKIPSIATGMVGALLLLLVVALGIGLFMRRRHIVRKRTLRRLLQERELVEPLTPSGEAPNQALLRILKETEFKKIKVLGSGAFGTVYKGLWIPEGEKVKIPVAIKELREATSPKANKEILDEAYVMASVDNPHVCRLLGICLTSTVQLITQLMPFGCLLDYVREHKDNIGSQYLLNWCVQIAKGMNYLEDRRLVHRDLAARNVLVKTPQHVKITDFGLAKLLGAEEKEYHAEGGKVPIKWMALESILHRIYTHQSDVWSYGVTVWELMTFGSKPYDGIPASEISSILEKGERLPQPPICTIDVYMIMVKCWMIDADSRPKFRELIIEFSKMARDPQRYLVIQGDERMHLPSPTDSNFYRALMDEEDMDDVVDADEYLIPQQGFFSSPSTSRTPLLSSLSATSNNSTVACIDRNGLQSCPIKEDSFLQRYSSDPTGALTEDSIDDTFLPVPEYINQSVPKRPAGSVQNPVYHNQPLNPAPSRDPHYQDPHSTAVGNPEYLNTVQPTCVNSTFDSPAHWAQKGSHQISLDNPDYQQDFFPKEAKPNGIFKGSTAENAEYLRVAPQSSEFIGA

Chain of Receptor tyrosine-protein kinase erbB-2 (Homo sapiens) (P04626 whole entry): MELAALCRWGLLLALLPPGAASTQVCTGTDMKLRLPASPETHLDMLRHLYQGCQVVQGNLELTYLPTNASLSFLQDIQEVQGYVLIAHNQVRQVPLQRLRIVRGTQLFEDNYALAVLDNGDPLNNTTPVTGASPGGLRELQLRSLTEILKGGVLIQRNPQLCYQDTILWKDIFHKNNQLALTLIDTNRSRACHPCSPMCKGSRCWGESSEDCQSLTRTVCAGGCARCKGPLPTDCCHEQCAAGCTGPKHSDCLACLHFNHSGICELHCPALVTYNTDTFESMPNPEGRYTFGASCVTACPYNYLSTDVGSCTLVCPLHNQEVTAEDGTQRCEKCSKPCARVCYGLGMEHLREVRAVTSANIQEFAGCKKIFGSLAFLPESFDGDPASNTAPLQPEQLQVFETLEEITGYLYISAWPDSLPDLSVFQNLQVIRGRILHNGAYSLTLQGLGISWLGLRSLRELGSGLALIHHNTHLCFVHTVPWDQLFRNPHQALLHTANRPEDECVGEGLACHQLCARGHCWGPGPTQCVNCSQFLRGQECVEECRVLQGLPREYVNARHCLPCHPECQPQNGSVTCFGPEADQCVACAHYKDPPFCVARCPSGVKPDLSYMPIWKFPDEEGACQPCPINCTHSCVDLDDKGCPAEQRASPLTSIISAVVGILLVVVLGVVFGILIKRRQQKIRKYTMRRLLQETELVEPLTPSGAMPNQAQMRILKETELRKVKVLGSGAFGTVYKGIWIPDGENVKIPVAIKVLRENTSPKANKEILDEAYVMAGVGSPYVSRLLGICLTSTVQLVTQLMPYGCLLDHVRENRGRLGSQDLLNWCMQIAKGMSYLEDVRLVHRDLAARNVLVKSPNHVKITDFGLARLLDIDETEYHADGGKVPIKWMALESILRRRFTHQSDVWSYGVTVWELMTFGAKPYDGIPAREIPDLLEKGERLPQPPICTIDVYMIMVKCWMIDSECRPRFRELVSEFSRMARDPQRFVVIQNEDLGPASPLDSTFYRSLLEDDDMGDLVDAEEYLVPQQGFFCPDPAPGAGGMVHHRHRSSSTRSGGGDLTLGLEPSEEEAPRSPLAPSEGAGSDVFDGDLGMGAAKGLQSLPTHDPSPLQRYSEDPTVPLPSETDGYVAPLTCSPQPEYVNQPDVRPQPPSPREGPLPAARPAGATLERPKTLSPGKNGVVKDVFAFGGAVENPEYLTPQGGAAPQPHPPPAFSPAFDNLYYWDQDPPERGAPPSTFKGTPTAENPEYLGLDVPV
Chain of Vascular endothelial growth factor receptor 1 (Homo sapiens) (P17948 whole entry): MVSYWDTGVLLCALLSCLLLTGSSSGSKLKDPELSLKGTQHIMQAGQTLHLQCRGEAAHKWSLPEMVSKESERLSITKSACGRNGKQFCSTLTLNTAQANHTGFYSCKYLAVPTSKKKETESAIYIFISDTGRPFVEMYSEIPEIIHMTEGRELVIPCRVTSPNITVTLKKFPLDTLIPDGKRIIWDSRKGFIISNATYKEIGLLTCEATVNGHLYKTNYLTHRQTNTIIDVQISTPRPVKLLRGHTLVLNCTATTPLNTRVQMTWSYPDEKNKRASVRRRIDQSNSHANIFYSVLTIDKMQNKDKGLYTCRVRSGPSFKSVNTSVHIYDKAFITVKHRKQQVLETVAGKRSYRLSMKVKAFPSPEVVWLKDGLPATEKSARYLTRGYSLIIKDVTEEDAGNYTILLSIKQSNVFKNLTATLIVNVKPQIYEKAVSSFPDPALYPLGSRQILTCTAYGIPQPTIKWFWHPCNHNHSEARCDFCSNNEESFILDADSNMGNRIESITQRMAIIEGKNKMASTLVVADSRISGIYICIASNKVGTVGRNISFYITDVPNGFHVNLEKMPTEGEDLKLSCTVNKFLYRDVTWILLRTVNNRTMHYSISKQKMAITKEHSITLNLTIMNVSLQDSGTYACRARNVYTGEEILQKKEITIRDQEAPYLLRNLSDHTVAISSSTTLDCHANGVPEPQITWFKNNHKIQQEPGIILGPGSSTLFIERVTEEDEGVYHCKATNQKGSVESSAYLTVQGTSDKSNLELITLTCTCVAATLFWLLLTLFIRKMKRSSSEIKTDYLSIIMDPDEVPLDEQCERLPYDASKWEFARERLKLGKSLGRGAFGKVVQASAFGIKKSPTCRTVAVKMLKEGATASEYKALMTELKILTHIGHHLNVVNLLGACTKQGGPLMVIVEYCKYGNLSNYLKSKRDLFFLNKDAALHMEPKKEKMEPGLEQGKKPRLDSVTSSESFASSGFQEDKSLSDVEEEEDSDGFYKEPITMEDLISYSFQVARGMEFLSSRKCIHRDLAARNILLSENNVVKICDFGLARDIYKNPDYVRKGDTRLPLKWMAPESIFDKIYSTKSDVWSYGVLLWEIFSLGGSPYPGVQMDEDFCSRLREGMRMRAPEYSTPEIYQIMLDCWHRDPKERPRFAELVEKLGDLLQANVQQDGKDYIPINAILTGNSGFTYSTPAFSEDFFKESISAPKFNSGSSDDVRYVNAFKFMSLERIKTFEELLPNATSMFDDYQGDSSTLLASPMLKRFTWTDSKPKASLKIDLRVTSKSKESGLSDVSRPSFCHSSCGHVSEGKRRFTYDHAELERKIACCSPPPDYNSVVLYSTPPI

The term IC50 denotes the concentration that inhibits the measured activity by half. With `CN(C)c1ccc(Nc2ncnc3sc4c(c23)CCNC4)cc1NC(=O)c1cccs1`, the Activity in experiment [1] worked out at 95%; in experiment [5] it was 38%; in experiment [6] it was 101%; in experiment [7], 106%; in experiment [8], 93%. The viability at 1 µM in the experiment with H9c2 [2] is 56.9%. Besides, in the experiment with H9c2 [3], the viability at 10 µM came to 75.9%. In experiment [4], this molecule gave an IC50 of 780 nM.

Take `CCC(=O)Nc1cc(Nc2ncnc3sc4c(c23)CCN(CCCN2CCOCC2)C4)ccc1N(C)C`: the Activity in experiment [1] turned out to be 86%; in experiment [5], 37%; in experiment [6], 90%; in experiment [7] it was 108%; in experiment [8], 105%. The viability at 1 µM in the experiment with H9c2 [2] was determined as 62.4%. The viability at 10 µM in the experiment on H9c2 [3] is 82.2%. Half-maximal inhibition in experiment [4] (IC50) was put at 480 nM.

On to `CN1CCN(CCCN2CCc3c(sc4ncnc(Nc5ccc(N(C)C)c(NC(=O)c6ccco6)c5)c34)C2)CC1`, for which the Activity in experiment [1] turned out to be 88%; in experiment [5], 33%; in experiment [6], 100%; in experiment [7], 107%; in experiment [8], 90%. Also, the viability at 1 µM with H9c2 [2] stood at 61.1%. In addition, the viability at 10 µM in the experiment with H9c2 [3] amounted to 79.9%. The same molecule gave a half-maximal inhibitory concentration (IC50) in experiment [4] of 640 nM.

`CN(C)CCCN1CCc2c(sc3ncnc(Nc4ccc(N(C)C)c(NC(=O)c5cccs5)c4)c23)C1`: the Activity in experiment [1] amounted to 81%; in experiment [5], 33%; in experiment [6], 98%; in experiment [7], 102%; in experiment [8], 86%. In the experiment with H9c2 [2], the viability at 1 µM was found to be 58.5%. Besides, in the experiment on H9c2 [3], the viability at 10 µM was 78.5%. In experiment [4], it took 570 nM to reach half-maximal inhibition (IC50).

Take `CN1CCc2c(sc3ncnc(Nc4ccc(N(C)C)c(NC(=O)c5ccco5)c4)c23)C1`: the Activity was found to be 89% in experiment [1]; 37% in experiment [5]; 105% in experiment [6]; 95% in experiment [7]; 93% in experiment [8]. In addition, the viability at 1 µM in the experiment on H9c2 [2] is 59.6%. In addition, the viability at 10 µM in the experiment with H9c2 [3] is 85.6%. In addition, in experiment [4], it took 560 nM to reach half-maximal inhibition (IC50).

For the molecule `CN1CCN(CCCN2CCc3c(sc4ncnc(Nc5ccc(N(C)C)c(NC(=O)c6cccs6)c5)c34)C2)CC1`, the Activity in experiment [1] was determined as 93%; in experiment [5] it was 38%; in experiment [6] it was 98%; in experiment [7] it was 103%; in experiment [8], 86%. The viability at 1 µM in the experiment on H9c2 [2] is 69.1%. Further, in the experiment on H9c2 [3], the viability at 10 µM was 81.8%. The same molecule gave an IC50 in experiment [4] of 330 nM.

`CN(C)c1ccc(Nc2ncnc3sc4c(c23)CCNC4)cc1NC(=O)c1ccncc1`: the Activity in experiment [1] was 92%; in experiment [5] it was 39%; in experiment [6] it was 103%; in experiment [7], 109%; in experiment [8] it was 90%. For the same molecule, the viability at 1 µM with H9c2 [2] amounted to 53%. Further, the viability at 10 µM in the experiment on H9c2 [3] turned out to be 68.1%. The molecule further came in with an IC50 in experiment [4] of 960 nM.

Turning to `CN(C)c1ccc(Nc2ncnc3sc4c(c23)CCN(C(=O)c2ccccn2)C4)cc1NC(=O)c1ccco1`, the Activity in experiment [1] turned out to be 77%; in experiment [5], 39%; in experiment [6] it was 86%; in experiment [7] it was 89%; in experiment [8], 104%. Also, the viability at 1 µM in the experiment on H9c2 [2] is 54.3%. Besides, the viability at 10 µM in the experiment with H9c2 [3] came out at 70.9%. The molecule also registered an IC50 in experiment [4] of 820 nM.

On to `CN(C)c1ccc(Nc2ncnc3sc4c(c23)CCN(C(=O)c2ccncc2)C4)cc1NC(=O)c1ccco1`, for which the Activity in experiment [1] was found to be 92%; in experiment [5], 35%; in experiment [6], 109%; in experiment [7], 116%; in experiment [8] it was 107%. Moreover, the viability at 1 µM in the experiment on H9c2 [2] was 49.1%. Further, the viability at 10 µM in the experiment on H9c2 [3] amounted to 70.7%. Further, in experiment [4], the midpoint of inhibition, the IC50, lay at 980 nM.
